Holding throughout (type): functional
Experiment [1] deals with Trichophyton mentagrophytes. As to the kind of experiment: Antimicrobial activity against Trichophyton mentagrophytes NCPF 224 after 10 days by microdilution technique. The following applies: 240 h. The method, boiled down:
(§1)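 Dermatophytes were grown on Sabouraud's dextrose agar at 26 °C for 10 days. Fresh inocula were standardized to 10^4 CFU per 100 µL for broth microdilution against compound in DMSO (initial 500 µg/mL). Plates were kept at 26 °C for 10 days and inspected visually every day, and the MIC was recorded. Controls were ketoconazole and DMSO alone.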
A general note: Dilution methods test growth across graded concentrations, often in twofold steps.

For another experiment, the system named is Nannizzia gypsea. In words: Antimicrobial activity against Microsporum gypseum NCPF 40 after 10 days by microdilution technique. The following applies: 240 h. The gist of the method:
as §1

The subject of a further experiment is Epidermophyton floccosum. In words: Antimicrobial activity against Epidermophyton floccosum after 10 days by microdilution technique. The following applies: 240 h. The gist of the method: as §1
The test system of another experiment is Trichophyton tonsurans. As to the kind of experiment: Antimicrobial activity against Trichophyton tonsurans EQ 4329 after 10 days by microdilution technique. The following applies: 240 h. The method, boiled down: as §1
In experiment [2] the test system is Trichophyton interdigitale. In words: Antimicrobial activity against Trichophyton interdigitale EQ 4115 after 10 days by microdilution technique. As to conditions: 240 h. The method, boiled down:
as §1

Experiment [3] relates to Cladosporium cladosporioides. As to the kind of experiment: Antimicrobial activity against Cladosporium cladosporioides IMI 299104 after 10 days by microdilution technique. The following applies: 240 h. The method, boiled down:
(§2)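 These plant-pathogenic Cladosporium strains were cultured on potato dextrose agar at 26 °C for 10 days. Suspensions were standardized to 10^4 CFU per 100 µL and tested by microdilution against compound dissolved in DMSO (initial 500 µg/mL). Plates were held at 26 °C for 10 days with daily visual growth checks, and the MIC was recorded. Controls were ketoconazole and DMSO alone.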

The subject of another experiment is Cladosporium herbarum. As to the kind of experiment: Antimicrobial activity against Cladosporium herbarum after 10 days by microdilution technique. As to conditions: 240 h. The method, boiled down: as §2
A further experiment concerns Candida albicans. As to the kind of experiment: Antimicrobial activity against Candida albicans after 24 hrs by microdilution technique. The method, boiled down: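 Yeast was cultured on Sabouraud's dextrose agar at 30 °C for 24 h. A fresh suspension was standardized to 10^4 CFU per 100 µL and added to microdilution wells holding compound in DMSO (initial 500 µg/mL). Plates were incubated at 30 °C for 24 h and checked visually for growth to give the MIC. Controls were ketoconazole and DMSO alone.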

A further experiment concerns Escherichia coli. In words: Antimicrobial activity against Escherichia coli NCTC 9002 after 24 hrs by microdilution technique. As to conditions: NCTC 9002, 24 h. The method, boiled down:
(§3)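 Bacteria were grown on nutrient agar at 37 °C for 24 h. Fresh suspensions were standardized to 10^5 CFU per 100 µL and added to microdilution wells. Compounds were dissolved in DMSO with an initial concentration of 500 µg/mL. Ampicillin served as the positive control, with a DMSO-alone check. Growth was read visually and the MIC recorded.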

The test system of the next experiment is Staphylococcus aureus. As to the kind of experiment: Antimicrobial activity against Staphylococcus aureus NCIMB 9515 after 24 hrs by microdilution technique. The method, boiled down: as §3
In a further experiment the test system is Bacillus subtilis. In words: Antimicrobial activity against Bacillus subtilis NCTC 10073 after 24 hrs by microdilution technique. As to conditions: NCTC 10073, 24 h. The method, boiled down: as §3
A further experiment concerns Pseudomonas aeruginosa. In words: Antimicrobial activity against Pseudomonas aeruginosa NCIMB 10421 after 24 hrs by microdilution technique. The gist of the method: as §3

Converted amounts (≈) assume the structure as drawn.

Usually MIC stands for the lowest concentration found to suppress growth. A high value points to a less susceptible organism. Take `CC(=O)N1CCN(c2ccc(OCC3COC(Cn4ccnc4)(c4ccc(Cl)cc4Cl)O3)cc2)CC1` (stereo not drawn) [KETOCONAZOLE]: the MIC in experiment [1] was 6.25 µg/mL (≈ 11.8 µM); with Nannizzia gypsea, 6.25 µg/mL (≈ 11.8 µM); in the experiment on Epidermophyton floccosum it was 25 µg/mL (≈ 47 µM); in the experiment on Trichophyton tonsurans, 50 µg/mL (≈ 94.1 µM); in experiment [2], 25 µg/mL (≈ 47 µM); in experiment [3] it was 25 µg/mL (≈ 47 µM). Further, the MIC in the experiment with Cladosporium herbarum was determined as 50 µg/mL (≈ 94.1 µM); with Candida albicans it was 25 µg/mL (≈ 47 µM).

For `O=C1C[C@]23C=CCN4CC[C@H]5c6cc7c(cc6N1[C@@]5(CC2)[C@@H]43)OCO7` [SCHIZOZYGINE], the MIC (in experiment [1]; against Nannizzia gypsea; against Epidermophyton floccosum; in the experiment on Trichophyton tonsurans; in experiment [2]; in experiment [3]) was greater than 500 µg/mL each time. The MIC with Cladosporium herbarum, in the experiment with Candida albicans, against Escherichia coli, with Staphylococcus aureus, in the experiment with Bacillus subtilis and with Pseudomonas aeruginosa was greater than 500 µg/mL in each case.

As for `COc1ccc2c(c1)N1C(=O)C[C@]34C=CCN5CC[C@@H]2[C@@H](CC3)[C@]514` [ISOSCHIZOGALINE], the MIC (in experiment [1]; in the experiment on Nannizzia gypsea; in the experiment with Epidermophyton floccosum; in the experiment with Trichophyton tonsurans; in [2]; in [3]) was greater than 500 µg/mL throughout. Further, the MIC is greater than 500 µg/mL against Cladosporium herbarum; greater than 500 µg/mL in the experiment with Candida albicans; greater than 500 µg/mL in the experiment with Escherichia coli; 125 µg/mL (≈ 388 µM) in the experiment on Staphylococcus aureus; 62.5 µg/mL (≈ 194 µM) in the experiment with Bacillus subtilis; greater than 500 µg/mL in the experiment on Pseudomonas aeruginosa.

Regarding `O=C1[C@H](O)[C@]23C=CCN4CC=C5c6cc7c(cc6N1[C@@]5(CC2)[C@@H]43)OCO7`, the MIC was less than 1.95 µg/mL in [1]; 1.95 µg/mL (≈ 5.57 µM) in the experiment on Nannizzia gypsea; greater than 1.95 µg/mL with Epidermophyton floccosum; 3.9 µg/mL (≈ 11.1 µM) against Trichophyton tonsurans; less than 3.9 µg/mL in [2]; 7.8 µg/mL (≈ 22.3 µM) in experiment [3]. Also, the minimal inhibitory concentration (MIC) against Cladosporium herbarum is 15.6 µg/mL (≈ 44.5 µM); in the experiment with Candida albicans, 7.8 µg/mL (≈ 22.3 µM); in the experiment with Escherichia coli, 250 µg/mL (≈ 714 µM); against Staphylococcus aureus it was greater than 500 µg/mL; in the experiment on Bacillus subtilis, greater than 500 µg/mL; against Pseudomonas aeruginosa, greater than 500 µg/mL.

Regarding `CC1(C)S[C@@H]2[C@H](NC(=O)[C@H](N)c3ccccc3)C(=O)N2[C@H]1C(=O)O` [AMPICILLIN], the MIC against Escherichia coli is 20 µg/mL (≈ 57.2 µM); in the experiment with Staphylococcus aureus, 12.5 µg/mL (≈ 35.8 µM); against Bacillus subtilis, 12.5 µg/mL (≈ 35.8 µM); in the experiment on Pseudomonas aeruginosa, 25 µg/mL (≈ 71.5 µM).

For the origin of these results see ChEMBL document CHEMBL1148127, “Antimicrobial activities of a new schizozygane indoline alkaloid from Schizozygia coffaeoides and the revised structure of isoschizogaline” (2002).
